According to PMC3351161 (Nucleic Acids Research, 2012):
Positions count from the first letter of the chain named. Numbers in names are those of the source. Where no end group is shown, it is not given here. [ ]: non-standard residue; d: D form. pT = C[C@@H](OP(=O)(O)O)[C@H](N)C(=O)O

Key:
Mdc1–FHA domain = experiment: Detection of proposed partners in Mdc1–FHA pull-down / co-immunoprecipitation; type: binding, human; settings: for detection in fraction pulled down by Mdc1–FHA domain: mass spectrometry; for detection by western blot in Mdc1–FHA pull-down / co-IP: U2OS, 10 Gy IR or untreated
[1] = test system: Strep-tagged Mdc1–FHA domain (amino acids 1–154); experiment: SILAC pull-down of Mdc1–FHA interaction partners, −IR versus +IR; type: binding, human; settings: 10 Gy IR
Method in brief: (§1)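 U2OS cells stably carry a doxycycline-inducible, C-terminally Strep-tagged FHA domain (aa 1–154) or empty plasmid. They are SILAC-labelled (Lys0/Arg0, Lys4/Arg6, Lys8/Arg10) in dialyzed FBS, induced 16 h, then given 10 Gy IR for 30 min. Lysis in pH 7.5 Tris/NP-40 buffer with phosphatase and protease inhibitors, Strep-Tactin capture, pooled eluates on 4–20% SDS-PAGE, in-gel trypsin digestion. Analysis by nano-LC Orbitrap Velos MS and MaxQuant (FDR <1%). Read-out is normalized log2 SILAC ratios; 1:1:1 ratios count as background binders.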

[2] = test system: Mdc1–FHA WT and T4A mutant domains; experiment: SILAC pull-down, wild-type versus T4A Mdc1–FHA domain after IR; type: binding, human; settings: IR-treated cells
Method in brief: as §1

Mdc1 M-1, 1-124 = Mdc1 M-1, 1-124 (UniProt Q14676); experiment: peptide pull-down of purified GST fragment; settings: reference: unphosphorylated peptide; sites T4
Mdc1 = Mdc1 (UniProt Q14676); experiment: Strep-Tactin pull-down, SILAC LC-MS/MS; settings: reference: wild type FHA fragment; sites T4
Chain of Mdc1 (Q14676 1-154 T4A): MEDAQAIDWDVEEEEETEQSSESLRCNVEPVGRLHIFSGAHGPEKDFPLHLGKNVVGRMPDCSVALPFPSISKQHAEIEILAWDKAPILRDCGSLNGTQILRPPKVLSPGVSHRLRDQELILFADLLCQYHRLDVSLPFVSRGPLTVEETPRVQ

Mdc1 1-800 = Mdc1 1-800 (UniProt Q14676); experiment: anti-Flag co-IP, anti-Myc blot; settings: reference: wild type; sites T4
Mdc1 FHA domain = Mdc1 FHA domain (UniProt Q14676); experiment: ITC; settings: reference: non-phosphorylated Thr-4 peptide; sites T4
Myc-tagged Mdc1 (1–800) = experiment: Co-immunoprecipitation of Flag- and Myc-tagged Mdc1; type: cell-based, human; settings: transiently transfected 293T cells, anti-Flag IP, anti-Myc immunoblot
Method in brief: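 Human Mdc1 residues 1–800, C-terminally tagged with HA/FLAG or Myc, in a pcDNA3.1(+) vector. HEK 293T cells grown in D-MEM with 10% FCS and streptomycin/penicillin (100 U/ml). Transfected with FuGene 6 or calcium phosphate. Immunoprecipitation on anti-FLAG M2 affinity gel; Myc-tagged partner detected by immunoblot with rabbit polyclonal c-Myc antibody.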

[3] = test system: immunoprecipitated human ATM; experiment: In vitro ATM kinase assay of recombinant Mdc1 fragments; type: biochemical; settings: 0.5 mM ATP, γ-[32P]ATP, 30 min at 30°C, autoradiography
SEC-MALS = target: the molecule itself; experiment: SEC-MALS
[4] = test system: Mdc1 Thr-4 / Thr-98 phosphorylation; experiment: MS quantitation of Mdc1–FHA phosphorylation site occupancy; type: cell-based, human
[5] = target: T1, Mdc1 fragment M-1 (amino acids 1–124), GST fusion (human, UniProt Q14676 1-124); experiment: pull-down
T1 sequence (looked up): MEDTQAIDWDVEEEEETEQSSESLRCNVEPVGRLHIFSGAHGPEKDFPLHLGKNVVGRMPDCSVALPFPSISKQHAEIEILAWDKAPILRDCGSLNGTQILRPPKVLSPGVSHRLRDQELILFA

Molecule: ATM: ataxia telangiectasia-mutated kinase
- detection in fraction pulled down by Mdc1–FHA domain (Mdc1–FHA domain): could not detect peptides
- detection by western blot in Mdc1–FHA pull-down / co-IP (Mdc1–FHA domain): unable to detect

Molecule: Chk2: DNA damage kinase
- detection in fraction pulled down by Mdc1–FHA domain (Mdc1–FHA domain): could not detect peptides
- detection by western blot in Mdc1–FHA pull-down / co-IP (Mdc1–FHA domain): unable to detect

Molecule: DDB1- and Cul4-associated factor 1 [DCAF1]
- decrease of interaction with the MDC1–FHA domain in the presence of DNA damage [1]: > 2.5 fold

Molecule: DNA damage binding protein 1 [DDB1]
- decrease of interaction with the MDC1–FHA domain in the presence of DNA damage [1]: > 2.5 fold

Molecule: MDC1: endogenous Mdc1 as interaction partner of its own FHA domain
- interaction with wild-type compared to T4A FHA domain (in words) [2]: interacts with the wild-type fragment

Molecule: Mdc1 1-12 (from UniProt Q14676) pThr-4 peptide
- binding against the reference (Mdc1 M-1, 1-124): stronger

Molecule: Mdc1 1-154 (from UniProt Q14676) T4A FHA fragment
- binding against the reference (Mdc1): weaker

Molecule: Mdc1 1-800 (from UniProt Q14676) T4A
- binding against the reference (Mdc1 1-800): weaker

Molecule: Mdc1 Thr-4 motif peptide (from UniProt Q14676) pThr-4 peptide
- binding against the reference (Mdc1 FHA domain): stronger

B1: Mdc1 (1–800) R58A: FHA domain R58A mutant of Mdc1 (1–800) (protein, UniProt Q14676 1-800, looked up, variant R58A)
chain: MEDTQAIDWDVEEEEETEQSSESLRCNVEPVGRLHIFSGAHGPEKDFPLHLGKNVVGAMPDCSVALPFPSISKQHAEIEILAWDKAPILRDCGSLNGTQILRPPKVLSPGVSHRLRDQELILFADLLCQYHRLDVSLPFVSRGPLTVEETPRVQGETQPQRLLLAEDSEEEVDFLSERRMVKKSRTTSSSVIVPESDEEGHSPVLGGLGPPFAFNLNSDTDVEEGQQPATEEASSAARRGATVEAKQSEAEVVTEIQLEKDQPLVKERDNDTKVKRGAGNGVVPAGVILERSQPPGEDSDTDVDDDSRPPGRPAEVHLERAQPFGFIDSDTDAEEERIPATPVVIPMKKRKIFHGVGTRGPGAPGLAHLQESQAGSDTDVEEGKAPQAVPLEKSQASMVINSDTDDEEEVSAALTLAHLKESQPAIWNRDAEEDMPQRVVLLQRSQTTTERDSDTDVEEEELPVENREAVLKDHTKIRALVRAHSEKDQPPFGDSDDSVEADKSSPGIHLERSQASTTVDINTQVEKEVPPGSAIIHIKKHQVSVEGTNQTDVKAVGGPAKLLVVSLEEAWPLHGDCETDAEEGTSLTASVVADVRKSQLPAEGDAGAEWAAAVLKQERAHEVGAQGGPPVAQVEQDLPISRENLTDLVVDTDTLGESTQPQREGAQVPTGREREQHVGGTKDSEDNYGDSEDLDLQATQCFLENQGLEAVQSMEDEPTQAFMLTPPQELGPSHCSFQTTGTLDEPWEVLATQPFCLRESEDSETQPFDTHLEAYGPCLSPPRAIPGDQHPESPVHTEPM
- interaction of Flag-tagged with Myc-tagged Mdc1 (1–800) (Myc-tagged Mdc1 (1–800)): significant reduction of the interaction

B2: Mdc1 (1–800) concomitant mutation of both the FHA domain and Thr-4: T4A/R58A mutant of Mdc1 (1–800) (protein, UniProt Q14676 1-800, looked up, variant T4A R58A)
chain: B1 chain with T4A
- interaction of Flag-tagged with Myc-tagged Mdc1 (1–800) (Myc-tagged Mdc1 (1–800)): complete loss of binding

B3: Mdc1 (1–800) T4A: T4A mutant of Mdc1 (1–800) (protein, UniProt Q14676 1-800, looked up, variant T4A)
chain: B1 chain with T4A, A58R
- interaction of Flag-tagged with Myc-tagged Mdc1 (1–800) (Myc-tagged Mdc1 (1–800)): significant reduction of the interaction

B4: M-4: GST-fusion Mdc1 fragment M-4 (amino acids 531–770) (protein, UniProt Q14676 531-770, looked up, fragment)
chain: PGSAIIHIKKHQVSVEGTNQTDVKAVGGPAKLLVVSLEEAWPLHGDCETDAEEGTSLTASVVADVRKSQLPAEGDAGAEWAAAVLKQERAHEVGAQGGPPVAQVEQDLPISRENLTDLVVDTDTLGESTQPQREGAQVPTGREREQHVGGTKDSEDNYGDSEDLDLQATQCFLENQGLEAVQSMEDEPTQAFMLTPPQELGPSHCSFQTTGTLDEPWEVLATQPFCLRESEDSETQPFDT
modifications: GST fusion
- phosphorylation by ATM in vitro [3]: ATM only phosphorylated fragment M-1 (amino acids 1–124) and fragment M-4 (amino acids 531–770)

B5: M-1: GST-fusion Mdc1 fragment M-1 (amino acids 1–124) (protein, UniProt Q14676 1-124, looked up, fragment)
chain: T1 sequence (looked up)
modifications: GST fusion
- phosphorylation by ATM in vitro [3]: ATM only phosphorylated fragment M-1 (amino acids 1–124) and fragment M-4 (amino acids 531–770)

B6: M-1 T4A: M-1 point mutation altering Thr-4 to Ala (protein, UniProt Q14676 1-124, looked up, variant T4A)
chain: T1 sequence (looked up) with T4A
modifications: GST fusion
- phosphorylation by ATM in vitro [3]: could no longer be phosphorylated by ATM in vitro

B7: wild-type Mdc1–FHA (27–138) (domain or fragment, human, UniProt Q14676 27-138, looked up)
chain: NVEPVGRLHIFSGAHGPEKDFPLHLGKNVVGRMPDCSVALPFPSISKQHAEIEILAWDKAPILRDCGSLNGTQILRPPKVLSPGVSHRLRDQELILFADLLCQYHRLDVSLP
- stoichiometry N (SEC-MALS): 2

B8: Mdc1-FHA domain: C-terminally Strep-tagged Mdc1-FHA domain (amino acids 1–154) (protein)
chain: B7 chain
modifications: left off: GST, end not stated, cleaved
- Thr-98 phosphorylation ([4]; MS of tryptic peptide): no phosphorylated form was evident
- occupancy rate of phosphorylated Thr-4, after irradiation ([4]; SILAC and extracted ion chromatogram quantitation, after irradiation): 61.5%
- occupancy rate of phosphorylated Thr-4, before irradiation ([4]; SILAC and extracted ion chromatogram quantitation, not irradiated): 18.6%

Molecule: MED[pT]QAIDWDVE (peptide, UniProt Q14676 1-12, looked up)
- binding result [5]: binds

B9: Rad51: repair protein (protein)
chain: MAMQMQLEANADTSVEEESFGPQPISRLEQCGINANDVKKLEEAGFHTVEAVAYAPKKELINIKGISEAKADKILAEAAKLVPMGFTTATEFHQRRSEIIQITTGSKELDKLLQGGIETGSITEMFGEFRTGKTQICHTLAVTCQLPIDRGGGEGKAMYIDTEGTFRPERLLAVAERYGLSGSDVLDNVAYARAFNTDHQTQLLYQASAMMVESRYALLIVDSATALYRTDYSGRGELSARQMHLARFLRMLLRLADEFGVAVVITNQVVAQVDGAAMFAADPKKPIGGNIIAHASTTRLYLRKGRGETRICKIYDSPCLPEAEAMFAINADGVGDAKD
- detection in fraction pulled down by Mdc1–FHA domain (Mdc1–FHA domain): could not detect peptides

B10: RNF95: uncharacterized RING-finger domain protein (protein)
chain: MATSAPLRSLEEEVTCSICLDYLRDPVTIDCGHVFCRSCTTDVRPISGSRPVCPLCKKPFKKENIRPVWQLASLVENIERLKVDKGRQPGEVTREQQDAKLCERHREKLHYYCEDDGKLLCVMCRESREHRPHTAVLMEKAAQPHREKILNHLSTLRRDRDKIQGFQAKGEADILAALKKLQDQRQYIVAEFEQGHQFLREREEHLLEQLAKLEQELTEGREKFKSRGVGELARLALVISELEGKAQQPAAELMQDTRDFLNRYPRKKFWVGKPIARVVKKKTGEFSDKLLSLQRGLREFQGKLLRDLEYKTVSVTLDPQSASGYLQLSEDWKCVTYTSLYKSAYLHPQQFDCEPGVLGSKGFTWGKVYWEVEVEREGWSEDEEEGDEEEEGEEEEEEEEAGYGDGYDDWETDEDEESLGDEEEEEEEEEEEVLESCMVGVARDSVKRKGDLSLRPEDGVWALRLSSSGIWANTSPEAELFPALRPRRVGIALDYEGGTVTFTNAESQELIYTFTATFTRRLVPFLWLKWPGTRLLLRP
- interaction with wild-type compared to T4A FHA domain (in words) [2]: significantly increased in the wild-type compared to T4A FHA domain expressing cells
